Results from ChEMBL document CHEMBL1781951, “Theonellasterols and conicasterols from Theonella swinhoei. Novel marine natural ligands for human nuclear receptors” (J Med Chem, 2011).
Calls of active or inactive are those of the source. The calls are words filed in the database; no cut-off is given here.

Legend:
[1] = target: T1, Bile acid receptor (Homo sapiens) (UniProt Q96RI1); assay: Antagonist activity at human FXR expressed in HepG2 cells assessed as inhibition of CDCA-induced transactivation at 50 uM after 18 hrs by luciferase reporter gene assay
T1 sequence (whole entry): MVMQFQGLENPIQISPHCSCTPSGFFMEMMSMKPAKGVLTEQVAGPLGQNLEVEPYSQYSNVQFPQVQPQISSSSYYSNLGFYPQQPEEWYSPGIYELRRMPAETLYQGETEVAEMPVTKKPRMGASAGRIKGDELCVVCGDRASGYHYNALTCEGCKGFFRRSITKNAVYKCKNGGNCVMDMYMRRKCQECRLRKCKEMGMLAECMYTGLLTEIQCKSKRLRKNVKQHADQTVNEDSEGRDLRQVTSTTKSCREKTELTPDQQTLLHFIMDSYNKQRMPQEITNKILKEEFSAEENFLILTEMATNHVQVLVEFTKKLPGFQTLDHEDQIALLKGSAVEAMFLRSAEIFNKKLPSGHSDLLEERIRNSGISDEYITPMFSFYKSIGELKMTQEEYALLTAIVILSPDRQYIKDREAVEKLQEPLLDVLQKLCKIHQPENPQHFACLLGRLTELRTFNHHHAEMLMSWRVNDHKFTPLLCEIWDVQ

[2] = target: T1, Bile acid receptor (Homo sapiens); assay: Partial agonist activity at human FXR expressed in human HepG2 cells assessed as induction of transactivation at 10 uM after 18 hrs by luciferase reporter gene assay; format: functional, cell-based
Summary of the method: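 HepG2 cells (5 × 10^5 cells/well) were transiently transfected using Fugene HD with pSG5-FXR, pSG5-RXR, pCMV-β-gal and a p(hsp27)-TK-LUC reporter carrying the hsp27 IR1 FXR response element. At 48 h post-transfection, cells were stimulated 18 h with test agent at 10 μM; 10 μM CDCA served as reference. Luciferase was normalized to β-gal; P < 0.05 vs untreated, n = 4.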

[3] = target: T1, Bile acid receptor (Homo sapiens); assay: Agonist activity at human FXR expressed in human HepG2 cells assessed as induction of OSTalpha mRNA expression at 50 uM by quantitative RT-PCR analysis; format: functional, cell-based
Summary of the method: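 HepG2 cells were primed with 10 μM CDCA alone or with 50 μM test agent. cDNA (50 ng template) was amplified by SYBR Green qPCR with 0.2 μM of each primer over 40 cycles (95/55/72 °C) in triplicate. Expression was normalized to GAPDH and reported as 2^ΔΔCT relative to untreated cells.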

Row | inhibition [1] | Activity [2] | Activity [3] | Compound
1 | Active | inactive |  | C=C1[C@@H](O)CC[C@@]2(C)[C@H]1CCC1=C3[C@H](O)C[C@H]([C@H](C)CC[C@H](CC)C(C)C)[C@@]3(C)CC[C@@]12O
2 | Active | inactive |  | C=C1[C@@H](O)CC[C@@]2(C)[C@H]1CCC1=C3[C@H](O)C[C@H]([C@H](C)CC[C@@H](C)C(C)C)[C@@]3(C)CC[C@@]12O
3 | Active | inactive |  | C=C1[C@@H](O)CC[C@]2(C)C3=CC[C@@]4(C)C(=CC[C@@H]4[C@H](C)CC[C@H](CC)C(C)C)C3=CC[C@@H]12
4 | Active | inactive |  | C=C1[C@@H](O)CC[C@]2(C)C3=C(CC[C@@H]12)[C@@H]1C(=O)C[C@H]([C@H](C)CC[C@H](CC)C(C)C)[C@@]1(C)CC3
5 | inactive | inactive |  | C=C1[C@@H](O)CC[C@]2(C)C3=C(CC[C@@H]12)[C@]1(O)[C@@H](O)C[C@H]([C@H](C)CC[C@H](CC)C(C)C)[C@@]1(C)C[C@H]3O
6 | Active | Active | Active | C=C1[C@@H](O)CC[C@]2(C)C3=C(CC[C@@H]12)[C@]1(O)[C@@H](O)C[C@H]([C@H](C)CC[C@H](CC)C(C)C)[C@@]1(C)C[C@@H]3O
7 | Active | inactive |  | C=C1[C@@H](O)CC[C@@]2(C)[C@H]1C[C@@H](O)C1=C3[C@H](O)C[C@H]([C@H](C)CC[C@H](CC)C(C)C)[C@@]3(C)CC[C@@H]12
8 | inactive | inactive |  | C=C1[C@@H](O)CC[C@@]2(C)[C@H]1CCC1=C3[C@H](O)C[C@H]([C@H](C)CC[C@H](CC)C(C)C)[C@@]3(C)CC[C@@]12OC
9 | Active | inactive |  | C=C1[C@@H](O)CC[C@]2(C)C3=CC[C@@]4(C)C(=CC[C@@H]4[C@H](C)CC[C@@H](C)C(C)C)C3=CC[C@@H]12
